Results on ten compounds are retold here after PubChem BioAssay.

Broadly, the inhibition is the drop in the measured response relative to a control, in per cent.

Active and inactive are the calls of the source.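 Rule for the calls, unless noted: active = inhibition of the reporter signal at or above 50%; inactive = inhibition below 50%.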

Assay [1] is described as follows: inhibitors of TNFa-induced NFkB p65 translocation, primary screen, imaging, HUVEC, MLSMR starter and 10KST1 sets (AID 438;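 active = inhibition above 20% together with a positive visual image hit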;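 note: compound added about 3h40 before a 20 min TNFalpha stimulation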;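 for inhibition: signal is the nuclear over cytoplasmic p65 intensity ratio per well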). The conditions noted are these: HUVEC TNFa-induced p65 nuclear translocation; cell count: measured here: nuclei count (cytotoxicity indicator), at 2.08 µM; inhibition: at 2 µM, stronger effect = higher value, 0% TNFa-plus-vehicle, 100% no-TNFa wells.
A short description of assay [2]: inhibitors of mutant huntingtin aggregation, primary screen, imaging, exon1htt(103Q)mCFP cells, high-content imaging (AID 483;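 active = visual image review flags a hit and inhibition of aggregation exceeds 20%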;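 note: compound exposure lasted 3 days before fixation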;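 for nuclei count: percent of the per-plate median nuclei count of sample wells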). The following applies: exon1htt(103Q)mCFP cell line, aggregate imaging, at 2 µM; inhibition of aggregation: stronger effect = higher value; nuclei count: measured here: cell count, toxicity.
The nature of assay [3]: inhibitors of E-selectin induction by TNFa, primary screen, imaging, HUVEC, immunofluorescence, MLSMR starter and 10KST1 sets (AID 487;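 active = visually confirmed hit in the image check and inhibition above 20%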;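 for inhibition: signal is fraction of cell area covered by stained E-selectin grains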;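 for nuclei count: 100% = median nuclei count of all wells on the same plate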). The following applies: HUVEC TNFalpha-induced E-selectin immunofluorescence imaging, at 2 µM; inhibition: stronger effect = higher value; nuclei count: measured here: cell number, toxicity.
The target of assay [4] is Voltage-gated potassium channel subunit beta-2 (Rattus norvegicus) (UniProt P62483). The assay can be described thus: KvBeta enzyme negative modulators, primary screen, biochemical, NADPH fluorescence (AID 622;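 active = fluorescence slope higher than the sample average by over 3 SD, cut at about -0.22 in these data, passing the limit was not always enough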;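 note: slope of raw intensity against log time taken from 70 to 1610 s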). The conditions noted are these: recombinant KvBeta, 4-cyanobenzaldehyde reduction, at 10 µM, stronger effect = higher value.
Assay [5] has the same target. The assay can be described thus: KvBeta positive modulators, primary screen, biochemical, NADPH fluorescence (AID 623;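 active = NADPH fluorescence slope more negative than the mean of all samples by about 3 SD, 99.7% confidence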;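 note: fluorescence intensity change per second fitted from 20 to 320 s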). The following applies: Recombinant KvBeta, NADPH fluorescence decrease slope, 10 min; at 10 µM; stronger effect = lower value.
In assay [6] the target is Muscarinic acetylcholine receptor M4 (Homo sapiens) (UniProt P08173). The assay can be described thus: compounds altering M4/GIRK thallium flux, either direction, primary screen, M4 allosteric agonist project, cell-based, HEK293 M4/GIRK, BTC-AM (AID 625;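 active = fluorescence slope after compound addition differing from the mean of all tested samples at 99.7% confidence, mostly higher but some lower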;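 note: thallium influx through GIRK channels coupled to M4 in HEK293 cells with BTC-AM dye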). The conditions noted are these: at 10 µM, actives lie on both sides. An outline of the steps: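 assay system = HEK293 cells with M4 receptor and GIRK channels | medium = pH 7.3 thallium assay buffer | doses = 10 µM final, single point | timing = cells overnight at 37 °C, BTC-AM loading 1 h, reads 2 min total | signal = BTC-AM fluorescence, 1 Hz kinetic reads | read-out = post-addition slope, 15–24 s, of baseline-normalized fluorescence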

A short description of assay [7]: inhibitors of Sendai virus-induced IRF3 signaling, primary screen, TLR/RLR signaling modifier project, cell-based, Sendai virus stimulus, luciferase, 10K MLSCN set (AID 602276;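 active = inhibition at or above 50% at 10 µM; inactive = inhibition below 50%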;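 note: firefly luciferase from ISG56 promoter only with Renilla not read in this screen; 0% = Sendai virus plus DMSO and 100% = medium plus DMSO without virus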). The conditions noted are these: HEK293 RL24 IRF3 luciferase reporter, at 10 µM, stronger effect = higher value.
Assay [8] is described as follows: inhibitors of poly I:C-induced TLR3 signaling, primary screen, cell-based, poly I:C stimulus, luciferase, 10K MLSCN set (AID 602277). The following applies: HEK293-TLR3 RL24 IRF3 luciferase reporter, at 10 µM, stronger effect = higher value. (A reporter such as luciferase makes a cellular process visible.)

Chain of Voltage-gated potassium channel subunit beta-2 (Rattus norvegicus) (P62483 whole entry, looked up): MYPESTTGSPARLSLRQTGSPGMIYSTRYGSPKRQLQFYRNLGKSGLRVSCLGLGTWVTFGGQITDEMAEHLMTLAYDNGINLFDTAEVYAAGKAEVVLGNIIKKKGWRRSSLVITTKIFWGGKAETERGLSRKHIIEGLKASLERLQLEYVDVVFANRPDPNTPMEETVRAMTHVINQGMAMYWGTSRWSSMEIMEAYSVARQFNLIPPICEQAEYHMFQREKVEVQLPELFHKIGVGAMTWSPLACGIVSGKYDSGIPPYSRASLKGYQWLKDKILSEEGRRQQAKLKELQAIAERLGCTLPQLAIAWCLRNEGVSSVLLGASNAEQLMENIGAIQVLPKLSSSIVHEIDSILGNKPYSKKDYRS
Chain of Muscarinic acetylcholine receptor M4 (Homo sapiens) (P08173 whole entry, looked up): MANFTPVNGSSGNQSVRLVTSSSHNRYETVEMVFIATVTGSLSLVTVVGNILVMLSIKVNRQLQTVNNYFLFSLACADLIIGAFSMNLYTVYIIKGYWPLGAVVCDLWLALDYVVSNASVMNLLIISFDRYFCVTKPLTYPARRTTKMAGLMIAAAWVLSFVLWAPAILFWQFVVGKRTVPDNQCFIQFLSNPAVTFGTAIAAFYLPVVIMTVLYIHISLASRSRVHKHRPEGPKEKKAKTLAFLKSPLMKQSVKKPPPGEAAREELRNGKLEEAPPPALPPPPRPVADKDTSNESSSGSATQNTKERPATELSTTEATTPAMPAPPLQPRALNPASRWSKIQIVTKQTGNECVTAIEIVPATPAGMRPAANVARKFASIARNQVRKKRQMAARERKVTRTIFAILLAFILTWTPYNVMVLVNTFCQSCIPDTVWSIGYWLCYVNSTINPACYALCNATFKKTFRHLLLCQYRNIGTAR

As for `CCn1c2ccccc2c2cc(NC(=O)CSc3nnc(C4CC4)n3Cc3ccco3)ccc21`, the cell count in assay [1] was 488. Moreover, the inhibition in assay [1] is 6.3% (inactive); in assay [3], 36.4% (inactive); in assay [7], 12.7% (inactive); in assay [8] it was 17.6% (inactive). Further, in assay [2], the inhibition of aggregation was 2.5% (inactive). The nuclei count in assay [2] and in assay [3] was 94.6% in each case. Besides, the results for the fluorescence slope in assay [4] and in assay [6] were -0.461 (inactive) and 0.00526 (inactive), respectively. Further, in assay [5], the NADPH fluorescence slope was 2.1e-05 (inactive).

With `Cc1sc2nc(SCC(=O)NCc3ccco3)n(CCc3ccccc3)c(=O)c2c1C`, in assay [1], the cell count came to 589. For the same compound, the inhibition is -17.7% (inactive) in assay [1], -45.3% (inactive) in assay [3], 13.1% (inactive) in assay [7] and 0.6% (inactive) in assay [8]. For the same compound, the inhibition of aggregation in assay [2] is -11.6% (inactive). The nuclei count in assay [2] came to 101%; in assay [3], 108%. The fluorescence slope in assay [4] was -0.394 (inactive); in assay [6], 0.0086 (inactive). The NADPH fluorescence slope in assay [5] was 5.5e-06 (inactive).

Consider `O=C(NCCN1CCCC1)C1COc2ccccc2O1` (stereo not given), for which the cell count in assay [1] came to 511. Moreover, the inhibition in assay [1] is -0.5% (inactive); in assay [3], -28.7% (inactive); in assay [7], 1.21% (inactive); in assay [8], 11.8% (inactive). Also, in assay [2], the inhibition of aggregation is -4.3% (inactive). In addition, the nuclei count in assay [2] was 73.8%; in assay [3] it was 100%. Also, the figures for the fluorescence slope in assay [4] and in assay [6] were -0.587 (inactive) and 0.0064 (inactive), respectively. Further, the NADPH fluorescence slope in assay [5] is -3.1e-05 (inactive).

With `COc1ccc2oc(C)c(C(=O)Cn3ccnc3)c2c1`, the cell count in assay [1] was found to be 488. Also, the inhibition in assay [1] was -7.3% (inactive); in assay [3], -16% (inactive); in assay [7], -26.4% (inactive); in assay [8], -28.5% (inactive). Further, the inhibition of aggregation in assay [2] is 22.7% (inactive). Also, the figures for the nuclei count in assay [2] and in assay [3] were 54.3% and 108%, respectively. Further, the fluorescence slope in assay [4] was -0.578 (inactive); in assay [6], 0.00618 (inactive). For the same compound, the NADPH fluorescence slope in assay [5] was -1.5e-05 (inactive).

For the compound `O=C(O)CCc1ccc(-c2cccs2)n1NC(=O)c1ccco1`, the cell count in assay [1] was 719. The inhibition is 3.6% (inactive) in assay [1], -93.6% (inactive) in assay [3], 20.8% (inactive) in assay [7] and 17.9% (inactive) in assay [8]. The inhibition of aggregation in assay [2] was -10.1% (inactive). The nuclei count is 107% in assay [2] and 132% in assay [3]. Further, the fluorescence slope in assay [4] is -0.463 (inactive); in assay [6], 0.00473 (inactive). Further, in assay [5], the NADPH fluorescence slope was 1.5e-05 (inactive).

Consider `CC(C(=O)N1CCCCC1)n1ncn2cccc2c1=O` (stereo not given), for which, in assay [1], the cell count is 397. Further, the inhibition in assay [1] is -2.5% (inactive); in assay [3], -4.6% (inactive); in assay [7], 6.93% (inactive); in assay [8], 98.3% (active). Also, the inhibition of aggregation in assay [2] was 0.4% (inactive). Besides, the nuclei count is 94.2% in assay [2] and 97.4% in assay [3]. In addition, the fluorescence slope in assay [4] was -0.595 (inactive); in assay [6] it was 0.00463 (inactive). Further, in assay [5], the NADPH fluorescence slope is -2.8e-05 (inactive).

Regarding `Cc1cc(S(=O)(=O)NC2CCCCC2)ccc1OCC(=O)NCc1ccccn1`, the cell count in assay [1] stood at 346. The inhibition in assay [1] was -8.6% (inactive); in assay [3] it was -70.2% (inactive); in assay [7] it was 20.7% (inactive); in assay [8], 34% (inactive). The inhibition of aggregation in assay [2] is 7.8% (inactive). For the same compound, the nuclei count in assay [2] was determined as 96.4%; in assay [3], 106%. Besides, the values for the fluorescence slope in assay [4] and in assay [6] were -0.607 (inactive) and 0.0059 (inactive), respectively. Also, in assay [5], the NADPH fluorescence slope was 5.7e-06 (inactive).

`COc1ccc(CCn2c(N)c(C#N)c3nc4ccccc4nc32)cc1OC`: the cell count in assay [1] was found to be 397. The inhibition is -2.3% (inactive) in assay [1], 21.9% (inactive) in assay [3], 17.3% (inactive) in assay [7] and 13.6% (inactive) in assay [8]. Moreover, the inhibition of aggregation in assay [2] was -8% (inactive). Moreover, the nuclei count in assay [2] amounted to 105%; in assay [3] it was 150%. Also, the fluorescence slope in assay [4] was -0.52 (inactive); in assay [6], 0.00433 (inactive). Further, the NADPH fluorescence slope in assay [5] is -5.8e-05 (inactive).

In the case of `CCOC(=O)c1[nH]nc(-c2c(O)cc(C)cc2O)c1-c1csc(C)n1`, the cell count in assay [1] stood at 495. Further, the inhibition was -16.3% (inactive) in assay [1], 56.2% (inactive) in assay [3], -7.71% (inactive) in assay [7] and -0.807% (inactive) in assay [8]. Also, the inhibition of aggregation in assay [2] was -2.1% (inactive). In addition, the values for the nuclei count in assay [2] and in assay [3] were 87.5% and 61.3%, respectively. For the same compound, the fluorescence slope was -0.453 (inactive) in assay [4] and 0.00535 (inactive) in assay [6]. The NADPH fluorescence slope in assay [5] was -0.000313 (inactive).

`COc1ccc(CC(=O)OCc2nnc(C3COc4ccccc4O3)o2)cc1OC` (stereo not given): the cell count in assay [1] worked out at 440. Also, the inhibition in assay [1] is -1.1% (inactive); in assay [3], -48% (inactive); in assay [7], 7.17% (inactive); in assay [8] it was 9.19% (inactive). Besides, in assay [2], the inhibition of aggregation is -0.3% (inactive). The nuclei count was 91.8% in assay [2] and 85.8% in assay [3]. Further, the fluorescence slope is -0.405 (inactive) in assay [4] and 0.00765 (inactive) in assay [6]. Also, the NADPH fluorescence slope in assay [5] is 1.8e-05 (inactive).
